Data on seven compounds can be found in ChEMBL document CHEMBL4196113, “Discovery of a First-in-Class Gut-Restricted RET Kinase Inhibitor as a Clinical Candidate for the Treatment of IBS” (ACS Med Chem Lett, 2018).

Each structure is given as a SMILES string. ≈ marks a conversion by molar mass, not a printed value. Calls of active or inactive are those of the source. No cut-off for these calls is given here.

One series deals with Salmonella typhimurium. The experiment in a line: Genotoxicity in Salmonella typhimurium TA98 by Ames test. It counts as toxicity, organism-based. As to conditions: salmonella enterica subsp. enterica serovar typhimurium.
The target of series [1] is Vascular endothelial growth factor receptor 2 (Homo sapiens, UniProt P35968). The experiment in a line: Inhibition of human KDR using cisbio TK biotin-peptide as substrate preincubated for 30 mins followed by substrate addition measured after 30 mins by HTRF assay.
Sequence of Vascular endothelial growth factor receptor 2 (P35968 whole entry): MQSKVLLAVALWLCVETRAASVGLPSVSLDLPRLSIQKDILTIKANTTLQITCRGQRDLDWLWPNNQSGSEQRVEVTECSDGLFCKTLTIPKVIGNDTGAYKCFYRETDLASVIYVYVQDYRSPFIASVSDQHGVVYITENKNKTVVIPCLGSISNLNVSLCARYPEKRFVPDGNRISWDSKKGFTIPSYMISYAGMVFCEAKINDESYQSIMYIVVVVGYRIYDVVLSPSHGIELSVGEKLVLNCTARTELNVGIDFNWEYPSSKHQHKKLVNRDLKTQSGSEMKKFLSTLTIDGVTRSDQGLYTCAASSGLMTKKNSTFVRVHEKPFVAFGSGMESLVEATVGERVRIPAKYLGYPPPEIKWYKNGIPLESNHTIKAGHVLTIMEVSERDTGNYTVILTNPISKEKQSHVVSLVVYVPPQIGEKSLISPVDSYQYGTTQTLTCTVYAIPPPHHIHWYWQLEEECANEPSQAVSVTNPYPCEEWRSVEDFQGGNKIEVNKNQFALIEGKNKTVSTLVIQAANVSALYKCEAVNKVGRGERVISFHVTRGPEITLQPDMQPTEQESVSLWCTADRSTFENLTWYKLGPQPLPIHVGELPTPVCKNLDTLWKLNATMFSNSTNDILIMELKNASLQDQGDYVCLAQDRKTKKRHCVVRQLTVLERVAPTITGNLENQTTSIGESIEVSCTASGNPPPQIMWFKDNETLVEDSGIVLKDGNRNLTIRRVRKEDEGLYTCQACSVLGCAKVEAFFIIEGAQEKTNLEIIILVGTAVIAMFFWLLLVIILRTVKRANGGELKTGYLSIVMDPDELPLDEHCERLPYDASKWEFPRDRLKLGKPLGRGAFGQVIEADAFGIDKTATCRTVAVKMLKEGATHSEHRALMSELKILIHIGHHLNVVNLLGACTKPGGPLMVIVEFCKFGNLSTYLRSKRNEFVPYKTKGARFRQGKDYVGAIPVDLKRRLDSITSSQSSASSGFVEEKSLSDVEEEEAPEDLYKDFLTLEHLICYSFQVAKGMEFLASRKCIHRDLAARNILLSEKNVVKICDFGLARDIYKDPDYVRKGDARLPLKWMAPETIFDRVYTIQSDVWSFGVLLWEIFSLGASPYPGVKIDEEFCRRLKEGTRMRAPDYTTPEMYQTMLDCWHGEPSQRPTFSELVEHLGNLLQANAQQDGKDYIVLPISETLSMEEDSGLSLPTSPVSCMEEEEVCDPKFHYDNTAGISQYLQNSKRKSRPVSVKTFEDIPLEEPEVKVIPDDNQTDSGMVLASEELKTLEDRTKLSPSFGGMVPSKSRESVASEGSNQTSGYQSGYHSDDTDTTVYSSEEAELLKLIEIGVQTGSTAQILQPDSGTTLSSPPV
Series [2] can be described thus: Cmax in colon of Sprague-Dawley rat at 10 mg/kg, po bid administered 7 doses over 3.5 days. It is filed as ADME, organism-based. The arrangement: dose 10 mg/kg, route oral. The essentials:
(§1)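 Satellite rats from the colonic hypersensitivity dosing regimen received 10 mg/kg orally twice daily, seven doses over 3.5 days. Concentrations were measured in colon contents, duodenum, jejunum, ileum, colon tissue homogenate and plasma. Cmax (ng/mL) and Tmax (h) were taken from the full time–concentration profiles.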

Series [3] in a line: Cmax in jejunum of Sprague-Dawley rat at 10 mg/kg, po bid administered 7 doses over 3.5 days. It counts as ADME, organism-based. Set-up: dose 10 mg/kg, route oral. The essentials:
as §1

Series [4] is described as follows: Solubility of the compound in FaSSIF after 4 hrs. It is filed as physicochemical. The procedure, abridged:
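Solubility was measured in fasted state simulated intestinal fluid after 4 h.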

A short description of series [5]: Tmax in jejunum of Sprague-Dawley rat at 10 mg/kg, po bid administered 7 doses over 3.5 days. It counts as ADME, organism-based. The procedure, abridged: as §1
Series [6] can be described thus: Tmax in plasma of Sprague-Dawley rat at 10 mg/kg, po bid administered 7 doses over 3.5 days. It counts as ADME, organism-based. The procedure, abridged: as §1
The test system of the next series is Rattus norvegicus. Description: Reduction in acetic acid-induced acute visceral afferent neuron sensitization in Sprague-Dawley rat acute colonic hypersensitivity model assessed as decrease in visceromotor response to colorectal distension by measuring number of abdominal contractions at 10 mg/kg, po bid administered for 3.5 days followed by acetic acid induction for 60 mins administered 5 mins post last compound dose and measured for 10 mins. It is filed as functional, organism-based. The essentials:
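Acetic acid enema at low concentration gave a transient, noninflammatory sensitization of colonic afferents. Colorectal distension then evoked a visceromotor response, scored visually as abdominal contractions. Rats (n = 7 per group) were dosed orally at 10 mg/kg twice daily for 3.5 days and compared with acetic acid/vehicle controls. Analysis used repeated-measure two-way ANOVA with Bonferroni post-test.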

In series [7] the target is Proto-oncogene tyrosine-protein kinase receptor Ret (Rattus norvegicus, UniProt G3V9H8). Description: Binding affinity to RET in Sprague-Dawley rat colon tissue cell lysate using sepharose beads incubated for 45 mins by LC-MS/MS based chemoproteomics assay. The procedure, abridged: (§2)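 Colon tissue was isolated from rats and analysed by kinobead chemoproteomics. Compound competed with the beads for kinase binding. Apparent affinity is reported as pKdapp and converted to Kd.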
Sequence of Proto-oncogene tyrosine-protein kinase receptor Ret (G3V9H8 whole entry): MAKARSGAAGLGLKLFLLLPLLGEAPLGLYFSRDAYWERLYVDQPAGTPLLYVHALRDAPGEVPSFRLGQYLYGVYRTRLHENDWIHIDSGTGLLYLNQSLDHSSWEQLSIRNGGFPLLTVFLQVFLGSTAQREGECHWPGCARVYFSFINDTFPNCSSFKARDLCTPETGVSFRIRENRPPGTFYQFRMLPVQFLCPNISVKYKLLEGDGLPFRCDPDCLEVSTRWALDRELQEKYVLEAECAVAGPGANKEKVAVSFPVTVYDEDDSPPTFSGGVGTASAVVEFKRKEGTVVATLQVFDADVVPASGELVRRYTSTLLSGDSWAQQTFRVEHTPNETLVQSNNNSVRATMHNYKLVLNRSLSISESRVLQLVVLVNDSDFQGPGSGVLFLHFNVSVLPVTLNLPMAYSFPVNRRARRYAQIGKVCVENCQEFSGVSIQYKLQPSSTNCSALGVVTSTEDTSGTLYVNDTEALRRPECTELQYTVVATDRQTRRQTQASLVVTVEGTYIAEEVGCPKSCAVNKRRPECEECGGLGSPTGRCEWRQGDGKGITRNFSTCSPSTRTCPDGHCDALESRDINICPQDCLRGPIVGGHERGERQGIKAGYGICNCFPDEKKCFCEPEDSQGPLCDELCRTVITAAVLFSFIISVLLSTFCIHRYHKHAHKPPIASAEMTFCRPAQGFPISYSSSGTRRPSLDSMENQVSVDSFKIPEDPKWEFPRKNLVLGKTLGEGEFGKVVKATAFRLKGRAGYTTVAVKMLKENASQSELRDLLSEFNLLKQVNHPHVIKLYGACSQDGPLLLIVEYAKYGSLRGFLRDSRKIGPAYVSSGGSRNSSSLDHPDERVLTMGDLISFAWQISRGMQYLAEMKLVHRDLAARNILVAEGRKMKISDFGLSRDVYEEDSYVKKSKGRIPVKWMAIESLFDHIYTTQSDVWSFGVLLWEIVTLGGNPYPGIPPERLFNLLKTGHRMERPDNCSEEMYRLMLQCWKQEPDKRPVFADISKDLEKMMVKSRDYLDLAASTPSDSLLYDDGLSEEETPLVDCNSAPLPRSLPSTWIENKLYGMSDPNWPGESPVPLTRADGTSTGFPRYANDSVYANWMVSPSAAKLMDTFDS

The nature of series [8]: Cmax in ileum of Sprague-Dawley rat at 10 mg/kg, po bid administered 7 doses over 3.5 days. It is filed as ADME, organism-based. The arrangement: dose 10 mg/kg, route oral. The procedure, abridged: as §1
Series [9] is described as follows: Solubility of the compound by CLND method. It counts as physicochemical. The essentials: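 Kinetic solubility was measured by chemiluminescent nitrogen detection.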
Series [10] has as its target T1, Epithelial discoidin domain-containing receptor 1 (Rattus norvegicus, UniProt Q63474).
T1 sequence (Q63474 whole entry): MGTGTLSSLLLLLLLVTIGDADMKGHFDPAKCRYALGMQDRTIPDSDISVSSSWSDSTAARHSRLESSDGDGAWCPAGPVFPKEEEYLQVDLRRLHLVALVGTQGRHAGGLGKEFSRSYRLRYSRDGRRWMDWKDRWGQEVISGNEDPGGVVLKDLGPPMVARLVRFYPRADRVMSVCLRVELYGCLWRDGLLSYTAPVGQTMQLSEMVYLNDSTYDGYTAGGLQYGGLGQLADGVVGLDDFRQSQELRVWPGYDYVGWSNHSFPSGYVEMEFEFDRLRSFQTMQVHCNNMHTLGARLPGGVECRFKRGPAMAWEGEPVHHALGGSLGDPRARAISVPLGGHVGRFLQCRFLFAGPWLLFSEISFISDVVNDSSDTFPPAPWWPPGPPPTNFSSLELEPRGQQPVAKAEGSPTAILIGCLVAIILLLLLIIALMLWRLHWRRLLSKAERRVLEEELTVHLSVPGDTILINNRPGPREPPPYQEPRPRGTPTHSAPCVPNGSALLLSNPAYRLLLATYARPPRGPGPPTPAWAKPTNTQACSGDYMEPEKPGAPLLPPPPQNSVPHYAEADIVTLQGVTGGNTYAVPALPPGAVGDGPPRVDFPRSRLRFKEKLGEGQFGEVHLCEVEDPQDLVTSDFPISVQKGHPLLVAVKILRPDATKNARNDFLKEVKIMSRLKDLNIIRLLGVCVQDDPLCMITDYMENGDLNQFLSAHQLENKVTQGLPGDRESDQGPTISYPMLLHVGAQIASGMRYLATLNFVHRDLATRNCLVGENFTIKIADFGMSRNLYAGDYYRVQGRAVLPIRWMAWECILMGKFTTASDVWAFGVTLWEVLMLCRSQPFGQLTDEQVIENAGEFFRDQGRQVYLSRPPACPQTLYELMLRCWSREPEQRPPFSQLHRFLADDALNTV
Description: Binding affinity to DDR1 in Sprague-Dawley rat colon tissue cell lysate using sepharose beads incubated for 45 mins by LC-MS/MS based chemoproteomics assay. The essentials:
as §2

Series [11] is described as follows: Tmax in duodenum of Sprague-Dawley rat at 10 mg/kg, po bid administered 7 doses over 3.5 days. It is filed as ADME, organism-based. The procedure, abridged:
as §1

A short description of series [12]: Cmax in plasma of Sprague-Dawley rat at 10 mg/kg, po bid administered 7 doses over 3.5 days. The arrangement: dose 10 mg/kg, route oral. It is filed as ADME, organism-based. The procedure, abridged: as §1
The nature of series [13]: Tmax in colon contents of Sprague-Dawley rat at 10 mg/kg, po bid administered 7 doses over 3.5 days. It is filed as ADME, organism-based, Colon content. The essentials:
as §1

The nature of series [14]: AUC in Sprague-Dawley rat at 0.06 mg/kg, iv administered via bolus. As to conditions: in vivo. It counts as ADME, organism-based. The procedure, abridged:
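Male Sprague–Dawley rats received a single IV bolus. Compound was formulated as a clear solution at 0.04 mg/mL in DMSO/6% HP-beta-CD (5:95), pH 7. AUC was derived from the plasma concentration–time curve.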

A short description of series [15]: Cmax in colon contents of Sprague-Dawley rat at 10 mg/kg, po bid administered 7 doses over 3.5 days. It is filed as ADME, organism-based, Colon content. The arrangement: dose 10 mg/kg, route oral. The procedure, abridged: as §1
Series [16] is described as follows: Cmax in duodenum of Sprague-Dawley rat at 10 mg/kg, po bid administered 7 doses over 3.5 days. It counts as ADME, organism-based. The arrangement: dose 10 mg/kg, route oral. The essentials:
as §1

Series [17] is described as follows: Tmax in ileum of Sprague-Dawley rat at 10 mg/kg, po bid administered 7 doses over 3.5 days. It counts as ADME, organism-based. The essentials: as §1
A short description of series [18]: Tmax in colon of Sprague-Dawley rat at 10 mg/kg, po bid administered 7 doses over 3.5 days. It is filed as ADME, organism-based. The essentials:
as §1

The nature of series [19]: Binding affinity to DDR2 in Sprague-Dawley rat colon tissue cell lysate using sepharose beads incubated for 45 mins by LC-MS/MS based chemoproteomics assay. The essentials:
as §2

Take `COc1cc(-c2ccc(N)c(F)c2)c[nH]c1=O`: in the series with Salmonella typhimurium, the Activity result was “Toxic”.
For the compound `CC(C)(c1cc(N)no1)C(F)(F)F`, in the series on Salmonella typhimurium, the Activity entry was “Non-Toxic”.
As to `CCN1CCN(Cc2ccc(N)cc2C(F)(F)F)CC1`, in the series with Salmonella typhimurium, the Activity entry is on record as “Toxic”.
Regarding `CCOc1cc(-c2ccc(N)cc2)c[nH]c1=O`, the Activity result with Salmonella typhimurium is “Toxic”.
As to `CCN1CCN(Cc2ccc(NC(=O)Nc3ccc(-c4ccnc(NC)c4)cc3)cc2C(F)(F)F)CC1`, in [1], the half-inhibitory concentration (IC50) was > 1000 nM.
For the compound `CCOc1cc(-c2ccc(N)c(F)c2)c[nH]c1=O`, the Activity result in the series on Salmonella typhimurium is listed as “Toxic”.
Regarding `CCOc1cc(=O)[nH]cc1-c1ccc(CC(=O)Nc2cc(C(C)(C)C(F)(F)F)on2)c(F)c1` [GSK-3179106], the Cmax was found to be 3360 ng/mL in series [2]; 12800 ng/mL in series [3]; 5520 ng/mL in [8]; 40 ng/mL in [12]; 288 µg/mL in [15]; 15700 ng/mL in series [16]. The solubility at 4 h in [4] was 0.4 µg/mL (≈ 0.856 µM). The time of peak concentration (Tmax) in [5] came out at 1 h; in [6] it was 4 h; in [11] it was 0 h; in series [13], 7 h; in series [17], 2 h; in [18], 7 h. Moreover, the outcome with Rattus norvegicus was Active. Moreover, the Kd in series [7] stood at 20 nM; in [10], 40 nM; in [19], 90 nM. Moreover, the solubility (kinetic) in series [9] was 21 µM (≈ 9.82 µg/mL). The Activity entry with Salmonella typhimurium is listed as “Non-Toxic”. The area under the curve (AUC) in [14] came to 102 ng·h/mL.
